Hits are enriched below; roughly 4.1% of the tested compounds scored in any of these assays.
KCNK3 inh: human KCNK3 channel inhibition, primary screen; B-score at 10 µM; CHO-KCNK3 thallium flux, FluxOR fluorescence; hits give low values; hit rate 0.84% among 340,000; O14649;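 active means B-score under library mean minus 4 SD, starting fluorescence ratio at most library mean plus 5 SD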;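 further: more negative B-score means stronger inhibition of thallium flux through KCNK3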
KCNK9 block: blocks the human KCNK9 two-pore domain potassium channel; Q9NPC2; HEK293 KCNK9, FluxOR thallium flux fluorescence; hits give low values; B-score at 10 µM; hit rate 1.2% among 310,000;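 active means ratio B-score over 3 SD below the library mean, with starting fluorescence within 5 SD of its mean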;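 further: negative B-score means less thallium flux so channel inhibition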
Cl transport mod: KCC2 (human) Cl- transport modulation; Q9H2X9; B-score of Tl+ flux slope (higher = more flux/activation; lower = inhibition) at 10 µM; AID 1456; hit rate 2.2% among 190,000; KCC2 cells, thallium flux FluoZin-2 fluorescence;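 active means thallium flux slope and its plate-corrected score both differing from the plate sample mean at a set confidence after two filtering rounds, in either direction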;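 further: slope of fluorescence scaled to starting intensity during 10 to 20 s after thallium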
KCNQ1 pot: human KCNQ1 channel potentiation or activation | CHO-K1 KCNQ1, thallium flux FluxOR fluorescence; hits give high values | B-score at 10 µM | hit rate 0.35% among 310,000;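 active means fluorescence ratio B-score, a plate-corrected score, at least three library SD, with initial intensity B-score within 5 SD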
Target sequence (P51787 whole entry, looked up): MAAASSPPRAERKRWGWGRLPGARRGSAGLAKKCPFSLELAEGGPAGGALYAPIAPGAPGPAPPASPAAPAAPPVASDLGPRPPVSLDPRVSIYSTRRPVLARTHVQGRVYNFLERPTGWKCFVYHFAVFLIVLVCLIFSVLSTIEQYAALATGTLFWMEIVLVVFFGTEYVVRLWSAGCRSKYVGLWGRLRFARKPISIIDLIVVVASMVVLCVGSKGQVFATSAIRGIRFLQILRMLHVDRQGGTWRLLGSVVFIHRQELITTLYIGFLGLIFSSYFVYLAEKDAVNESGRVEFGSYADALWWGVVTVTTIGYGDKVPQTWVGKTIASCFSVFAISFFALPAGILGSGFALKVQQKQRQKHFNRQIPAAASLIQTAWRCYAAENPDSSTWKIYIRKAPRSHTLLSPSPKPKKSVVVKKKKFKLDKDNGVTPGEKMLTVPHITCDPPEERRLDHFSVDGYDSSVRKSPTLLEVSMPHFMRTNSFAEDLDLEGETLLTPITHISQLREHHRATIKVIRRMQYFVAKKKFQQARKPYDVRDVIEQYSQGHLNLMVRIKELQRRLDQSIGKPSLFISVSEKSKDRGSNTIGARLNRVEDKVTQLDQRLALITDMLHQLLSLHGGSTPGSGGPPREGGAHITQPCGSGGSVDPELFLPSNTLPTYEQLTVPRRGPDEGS
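assay system = KCNQ1-transfected CHO-K1 cells | medium = assay buffer with matched DMSO | probe or stimulus = depolarizing K+/Tl+ stimulus, K2SO4 and Tl2SO4 each 12.5 mM in 5x stock | dosing = single dose | incubation = dye 90 min, compound 20 min, room temperature | detection = kinetic FluxOR fluorescence, 10 s baseline plus 110 s post-stimulus | evaluation = ratio B score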
KCNQ1 inh: inhibitors of human KCNQ1 potassium channel. P51787. CHO-K1 KCNQ1, FluxOR thallium flux fluorescence; hits give high values. B-score at 10 µM. hit rate 1.3% among 310,000;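 active means compounds whose thallium flux B-score, printed positive for inhibition, exceeds three library SD while starting fluorescence stays within three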;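 further: channel opened by potassium depolarization with thallium stimulus after 20 min compound exposure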
hERG protect: hERG (human) protection from proarrhythmic block; Q12809; CHO-hERG, FluxOR thallium flux, dofetilide IC70 present; activation (rescue from dofetilide block), less the hit threshold, % at 10 µM; hit rate 0.51% among 310,000; AID 1511;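 active means activation above the mean of controls blocked by dofetilide plus 5 SD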;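 further: thallium influx through hERG after potassium depolarization seen as dye fluorescence rise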
The depositor's hits bear a star; i = inactive; . = no result shown.

SMILES	KCNK3 inh	KCNK9 block	Cl transport mod	KCNQ1 pot	KCNQ1 inh	hERG protect
CCCCn1c(NC(=O)c2ccco2)c(S(=O)(=O)c2ccc(C)cc2)c2nc3ccccc3nc21	i	i	-0.971	i	i	-5.7
Cc1c(C(=O)c2ccc3c(c2)OCO3)ccc2c1OCO2	i	.	.	.	.	.
O=C(c1ccccc1)c1ccc2nc(-c3ccco3)c(-c3ccco3)nc2c1	i	i	-2.37	i	9*	-17.1
COc1ccc(NC(=O)c2cn(-c3ccccc3)nc2-c2ccncc2)cc1	i	i	0.231	i	i	25.5*
O=C1NN(c2ccccc2)C(=O)/C1=C\c1cccc(OC(=O)c2cccs2)c1	i	i	-2.09	i	i	-3.5
COCCCn1c(=S)[nH]c2sc3c(c2c1=O)CCCC3	i	i	.	34*	i	16.7*
CC(C)CN(CC(C)C)S(=O)(=O)c1cc([N+](=O)[O-])ccc1N1CCCCCC1	i	i	.	i	7*	-0.2
Oc1c(C=Nc2ccc(Cl)cn2)sc2ccccc12	i	i	0.496	i	i	-13.4
COc1ccc(C)cc1NC(=O)COC(=O)c1c(C)nn(-c2ccccc2)c1C	i	.	.	.	.	.
Cn1ccc(C(=O)Nc2cccnc2Cl)n1	i	i	.	i	i	-4.1
COc1ccccc1C(=O)Nc1cccc(SC)c1	i	i	-0.171	i	i	-16.9
O=C(Nc1ccc(N2CCCCCC2)cc1)c1cccc(S(=O)(=O)N2CCOCC2)c1	i	.	.	.	.	.
Cc1cc(N/N=C\c2ccccc2)nc(-c2ccccc2O)n1	i	i	0.596	i	i	-5.9
O=C(c1c(F)cccc1F)N(Cc1cccs1)C1CCCC1	i	i	-0.509	i	i	-7.5
COc1ccc(/C=C/C(=O)Nc2ccccc2C(=O)O)cc1	i	i	-2.13	i	i	31.6*
Cc1c(CCOC(=O)CC23CC4CC(CC(C4)C2)C3)sc[n+]1Cc1ccccc1	i	i	0.471	i	7*	-17.4
Cc1cc(C)c(S(=O)(=O)Nc2cc(C)on2)c(C)c1	i	i	.	i	i	-10.2
Cc1ccc(C2=N/C(=C\c3ccc(F)cc3)C(=O)N2)cc1	i	.	.	.	.	.
O=C(NCc1nc2ccccc2[nH]1)c1ccc(S(=O)(=O)N2CCCC2)cc1	i	i	-0.723	i	i	8.1*
N/C(=N\OC(=O)c1ccccc1)C(Cc1ccccc1)C(=O)NOC(=O)c1ccccc1 (stereo not given)	i	.	.	.	.	.
O=C(OCC(=O)N1CCN(c2ccccc2)CC1)c1cnc(Cl)c(Cl)c1	.	i	-0.548	i	i	9.4*
Cn1cnnc1SCC(C)(C)NS(=O)(=O)c1ccc(Cl)cc1	i	i	.	i	i	-9.2
CC(=O)Oc1ccc2oc(C)c(C(=O)N3CCOCC3)c2c1	i	i	-0.246	i	i	4.9*
Cn1ncc2c(=S)nc(Cl)[nH]c21	i	.	.	.	.	.
Cc1ccc(OCCNC(=O)c2cc(C(=O)NCCOc3ccc(C)cc3)cc([N+](=O)[O-])c2)cc1	i	i	1.52	i	10*	-3.5
SMILES	KCNK3 inh	KCNK9 block	Cl transport mod	KCNQ1 pot	KCNQ1 inh	hERG protect
CCCN(Cc1nnc(-c2ccccc2Cl)o1)C(=O)c1oc2ccccc2c1C	i	i	.	i	6*	-14.1
COC(=O)c1ccc(NC(=O)COC(=O)COc2cccc3c2OC(C)(C)C3)cc1	i	.	.	.	.	.
Clc1ccc(OCc2cc(-c3ccccc3)no2)c(Cl)c1	i	-7.4*	.	i	i	0.4
CSC(SC)=C(C#N)C(=O)c1ccccc1	i	i	-1.99	i	11*	-28.9
CC(C)c1ccc(S(=O)(=O)Nc2ccc(SC(F)F)cc2)cc1	i	i	-0.334	i	i	-8.2
Cc1cc(C(=O)O)ccc1-c1ccc(/C=C2\NC(=O)N(Cc3ccc(F)cc3)C2=O)o1	i	i	-1.53	i	i	-7.2
COc1ccccc1O	i	i	.	i	i	-3.5
COc1ccc(CN(C)CCCn2cnc3c(OCc4ccccc4)ncnc32)cc1OC	i	.	.	.	.	.
COc1ccc(OCC(=O)NNC(=O)c2ccccc2OCc2c(C)noc2C)cc1	i	-7.48*	.	i	i	-15.3
Cc1cccc(NC(=O)CN(C)C(=O)/C=C/c2ccccc2)c1C	i	.	.	.	.	.
Cc1noc(NC(=O)c2ccc(Cl)cc2)c1Cl	i	i	0.442	i	i	-4.9
CC(C)(C)NC(=O)CN(Cc1cccs1)C(=O)C1COc2ccccc2O1 (stereo not given)	i	i	.	i	6*	-23.2
Cc1cc(/N=C/C=C2/N(C)c3ccccc3C2(C)C)n(CCC#N)n1	i	.	.	.	.	.
O=C(NC(Cc1c[nH]c2ccccc12)C(=O)N/N=C/c1cccc2ccccc12)c1cccs1 (stereo not given)	i	i	-0.35	i	6*	-17.1
CCC(=O)Nc1cc(-c2nn(C)c(=O)c3ccccc23)ccc1N1CCOCC1	i	i	.	i	i	-2.7
CCOC(=O)C(C)Sc1nc(-c2ccccc2)nc2ccccc12 (stereo not given)	i	-7.63*	1.13	i	i	-15.9
Cc1cc(/C(N)=N/OC(=O)c2ccc(Cl)cc2)no1	i	i	1.71	i	i	-9.6
O=C(/C=C/c1cn(CC(O)CN2CCOCC2)c2ccccc12)c1cccs1 (stereo not given)	.	i	-0.101	i	6*	-23.1
CCCC1=NN(C(=O)C(=O)Nc2ccc(Br)cc2)C(O)(C(F)(F)F)C1 (stereo not given)	i	i	0.212	i	i	-9.2
Cn1c(=O)c2c(ncn2CC(=O)N/N=C/C(Cl)=C/c2ccccc2)n(C)c1=O	i	i	0.215	11*	i	-8.0
